The source made the active and inactive calls. The calls are words filed in the database; no cut-off is given here.

Experimental findings from ChEMBL document CHEMBL1275600, “Prophylactic activity of intramuscular peramivir in mice infected with a recombinant influenza A/WSN/33 (H1N1) virus containing the H274Y neuraminidase mutation” (Antimicrob Agents Chemother, 2010) are described below.

Data set [1] relates to Influenza A virus. Kind of data set: Antiviral activity against Influenza A/WSN/33 (H1N1) virus infected in mouse assessed as survival rate at 10 mg/kg, im administered 4 days before viral challenge. The data set is classed as functional. The conditions noted are these: A/WSN/1933(H1N1), route intramuscular.
The test system of data set [2] is Mus musculus. The experiment in a line: Toxicity against BALB/c mouse assessed as mortality at 45 mg/kg, im once daily for 5 days measured after 14 days. As to conditions: in vivo, 336 h. Also noted: dose 45 mg/kg, route intramuscular. The data set is classed as organism-based. Summed up: (§1)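 Uninfected male BALB/c mice, 6 per group, received IM drug at 45 mg/kg once daily for 5 days, dissolved at 50 mg/ml in pH 3.0 buffered saline, or PBS. Body weight and mortality were monitored daily for 14 days.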

Data set [3] is described as follows: Cmax in mouse at 30 mg/kg, im administered as single dose and measured after 30 mins. Also noted: dose 30 mg/kg, route intramuscular. The data set is classed as ADME, organism-based. As to conditions: in vivo.
The test system of data set [4] is Influenza A virus. Kind of data set: Antiviral activity against Influenza A/WSN/33 (H1N1) virus infected in mouse assessed as survival rate at 10 mg/kg, po administered 4 days before viral challenge. The data set is classed as functional. The conditions noted are these: A/WSN/1933(H1N1).
Data set [5] concerns Mus musculus. Kind of data set: Toxicity against recombinant Influenza A/WSN/33 (H1N1) virus infected BALB/c mouse assessed as weight loss at 45 mg/kg, im once daily for 5 days measured after 14 days. As to conditions: in vivo, 336 h. The data set is classed as organism-based. Set-up: dose 45 mg/kg, route intramuscular. The gist of the method:
(§2)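 Male BALB/c mice, groups of 12, received IM drug at 50 mg/ml in pH 3.0 buffered saline, starting 1 h before intranasal infection with 8 × 10^3 PFU of recombinant virus. Body weight was monitored daily for 14 days. Mean weight loss was compared across regimens by one-way ANOVA, with uninfected PBS-treated mice as reference.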

The nature of data set [6]: Cmax in mouse at 30 mg/kg, im administered as single dose and measured after 24 hrs. The data set is classed as ADME, organism-based. Set-up: dose 30 mg/kg, route intramuscular. As to conditions: in vivo.
Data set [7] has as its system Influenza A virus. Kind of data set: Antiviral activity against recombinant Influenza A/WSN/33 (H1N1) virus infected in BALB/c mouse assessed as survival of mouse at 45 mg/kg, im administered as single dose. It counts as functional, organism-based. Also noted: dose 45 mg/kg. The conditions noted are these: A/WSN/1933(H1N1). The gist of the method: (§3)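 Male BALB/c mice, 6–8 weeks old and 20–25 g, were randomized by weight, 4 per cage, in groups of 12. Drug at 50 mg/ml in saline buffered to pH 3.0 was given by IM hip injection, first dose 1 h before challenge. Mice were infected intranasally under isoflurane with 8 × 10^3 PFU of cell-grown recombinant virus in 30 μl PBS. Mortality was recorded daily for 14 days.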

Data set [8] deals with Influenza A virus. Kind of data set: Antiviral activity against recombinant Influenza A/WSN/33 (H1N1) virus infected in BALB/c mouse assessed as survival of mouse at 45 mg/kg, im once daily for 5 days. The data set is classed as functional, organism-based. The conditions noted are these: A/WSN/1933(H1N1). Set-up: dose 45 mg/kg. The gist of the method: as §3
The test system of data set [9] is Influenza A virus. Kind of data set: Antiviral activity against recombinant Influenza A/WSN/33 (H1N1) virus infected in BALB/c mouse assessed as survival of mouse at 90 mg/kg, im administered as single dose. The conditions noted are these: A/WSN/1933(H1N1). Also noted: dose 90 mg/kg. It counts as functional, organism-based. Summed up: as §3
Data set [10] has as its target Neuraminidase (Influenza A virus (strain A/Wilson-Smith/1933 H1N1) (Influenza A virus(strain A/WS/1933 H1N1))) (UniProt P03470). The conditions noted are these: Influenza A virus (A/WSN/1933(H1N1)); 10 mg/kg.
Data set [11] has as its system Mus musculus. Kind of data set: Toxicity against recombinant Influenza A/WSN/33 (H1N1) virus infected BALB/c mouse assessed as weight loss at 90 mg/kg, im administered as single dose and measured after 14 days. It counts as organism-based. Also noted: dose 90 mg/kg, route intramuscular. As to conditions: in vivo, 336 h. Summed up:
as §2

Data set [12] deals with Neuraminidase (Influenza A virus (strain A/Wilson-Smith/1933 H1N1) (Influenza A virus(strain A/WS/1933 H1N1))) (UniProt P03470). As to conditions: Influenza A virus (A/WSN/1933(H1N1)); 2 to 20 mg/kg.
The test system of data set [13] is Mus musculus. Kind of data set: Toxicity against recombinant Influenza A/WSN/33 (H1N1) virus infected BALB/c mouse assessed as weight loss at 45 mg/kg, im administered as single dose and measured after 14 days. It counts as organism-based. Set-up: dose 45 mg/kg, route intramuscular. As to conditions: in vivo, 336 h. The gist of the method:
as §2

In data set [14] the test system is Mus musculus. Kind of data set: Toxicity against BALB/c mouse assessed as weight loss in mouse at 45 mg/kg, im once daily for 5 days measured after 14 days. It counts as organism-based. Set-up: dose 45 mg/kg, route intramuscular. The conditions noted are these: in vivo, 336 h. Summed up:
as §1

Chain of Neuraminidase (Influenza A virus (strain A/Wilson-Smith/1933 H1N1) (Influenza A virus(strain A/WS/1933 H1N1))) (P03470 whole entry): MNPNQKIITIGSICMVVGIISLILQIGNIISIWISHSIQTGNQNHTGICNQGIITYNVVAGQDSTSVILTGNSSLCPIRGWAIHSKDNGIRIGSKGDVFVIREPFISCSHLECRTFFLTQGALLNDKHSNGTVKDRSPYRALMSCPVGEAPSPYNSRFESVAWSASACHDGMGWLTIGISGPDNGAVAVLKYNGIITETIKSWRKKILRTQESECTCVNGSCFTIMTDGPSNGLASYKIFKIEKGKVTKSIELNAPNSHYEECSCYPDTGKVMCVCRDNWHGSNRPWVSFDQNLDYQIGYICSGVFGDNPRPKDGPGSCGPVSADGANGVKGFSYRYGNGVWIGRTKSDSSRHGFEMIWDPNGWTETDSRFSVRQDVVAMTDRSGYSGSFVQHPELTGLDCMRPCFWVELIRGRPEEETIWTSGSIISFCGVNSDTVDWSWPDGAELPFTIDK

Turning to `CCC(CC)[C@H](NC(C)=O)[C@@H]1[C@H](O)[C@@H](C(=O)O)C[C@H]1NC(=N)N` [PERAMIVIR ANHYDROUS], the figures for the survival at 10 mg/kg in data set [1] and in [4] were 100% and 50%, respectively. Moreover, the Activity entry in [2], in [5], in data set [11], in data set [13] and in data set [14] was “Non-toxic” throughout. Also, the Cmax was determined as 17700 ng/mL in data set [3] and 29.3 ng/mL in data set [6]. The result in data set [7], in [8] and in [9] was Active. Moreover, the T1/2 in data set [10] was more than 24 h; in data set [12] it was 1.25 h.

What is called Cmax is the maximum level reached in the sampled fluid or tissue.
